{
  "source": "ChEMBL document CHEMBL3808334",
  "about": "“Synthesis and in vitro evaluation of novel triazine analogues as anticancer agents and their interaction studies with bovine serum albumin” (Eur J Med Chem, 2016)",
  "type_in_all_cases": "functional",
  "key": {"[1]": {"assay": "Growth inhibition of human UO31 cells assessed as cell growth at 10^-4 M incubated for 48 hrs by sulforhodamine B assay", "conditions": "UO-31, 48 h, read-out: Activity"}, "MDA-MB-231": {"system": "MDA-MB-231", "assay": "Growth inhibition of human MDA-MB-231 cells assessed as cell growth at 10^-4 M incubated for 48 hrs by sulforhodamine B assay", "conditions": "MDA-MB-231, 48 h, read-out: Activity"}, "[2]": {"assay": "Growth inhibition of human MOLT4 cells incubated for 48 hrs by sulforhodamine B assay", "conditions": "MOLT-4, 48 h", "in_short": "(§1)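 Cells were plated at 5,000–40,000 per well according to doubling time and preincubated 24 h at 37 °C in 5% CO2; time-zero plates were then TCA-fixed. Five concentrations (10-fold or ½-log dilutions, DMSO stock) were incubated 48 h. Cells were TCA-fixed, stained with 0.4% SRB and read at 515 nm. GI50 was taken where [(Ti−Tz)/(C−Tz)]×100 = 50.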"}, "[3]": {"assay": "Growth inhibition of human HOP92 cells incubated for 48 hrs by sulforhodamine B assay", "conditions": "HOP-92, 48 h", "in_short": "(§2)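 Cells seeded at 5,000–40,000/well according to doubling time and preincubated 24 h at 37 °C, 5% CO2. Time-zero plates were TCA-fixed. DMSO concentrate was diluted in medium with 50 µg/ml gentamicin to give five concentrations (10-fold or ½ log steps), then exposed 48 h. Cells were TCA-fixed, stained with 0.4% SRB and read at 515 nm. Percent growth was taken against time-zero and control; GI50, TGI and LC50 derived.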"}, "SK-MEL-2 [4]": {"system": "SK-MEL-2", "assay": "Growth inhibition of human SK-MEL-2 cells incubated for 48 hrs by sulforhodamine B assay", "conditions": "SK-MEL-2, 48 h", "in_short": "as §1"}, "[5]": {"assay": "Growth inhibition of human OVCAR5 cells incubated for 48 hrs by sulforhodamine B assay", "conditions": "OVCAR-5, 48 h", "in_short": "as §1"}, "NCI/ADR-RES": {"system": "NCI/ADR-RES", "assay": "Growth inhibition of human NCI/ADR-RES cells incubated for 48 hrs by sulforhodamine B assay", "in_short": "as §1"}, "MCF7": {"system": "MCF7", "assay": "Growth inhibition of human MCF7 cells incubated for 48 hrs by sulforhodamine B assay", "conditions": "MCF7, 48 h", "in_short": "as §1"}, "[6]": {"assay": "Growth inhibition of human DU145 cells assessed as cell growth at 10^-8 M incubated for 48 hrs by sulforhodamine B assay", "conditions": "DU-145, 48 h, read-out: Activity", "in_short": "as §2"}, "[7]": {"assay": "Growth inhibition of human HCT15 cells assessed as cell growth at 10^-7 M incubated for 48 hrs by sulforhodamine B assay", "conditions": "HCT-15, 48 h, read-out: Activity", "in_short": "as §2"}, "CCRF-CEM": {"system": "CCRF-CEM", "assay": "Growth inhibition of human CCRF-CEM cells assessed as cell growth at 10^-4 M incubated for 48 hrs by sulforhodamine B assay", "conditions": "read-out: Activity", "in_short": "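Leukemia line in the five-dose format: five concentrations from 10-fold or ½-log serial dilutions. Plated at 5,000–40,000 cells per well, preincubated 24 h, then compound added for 48 h at 37 °C, 5% CO₂. Sulforhodamine B absorbance read at 515 nm. Growth is computed against time-zero (Tz) and control (C) readings; GI₅₀ is where [(Ti−Tz)/(C−Tz)]×100 = 50.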"}, "[8]": {"assay": "Growth inhibition of human OVCAR4 cells assessed as cell growth at 10^-7 M incubated for 48 hrs by sulforhodamine B assay", "conditions": "OVCAR-4, 48 h, read-out: Activity"}, "[9]": {"assay": "Growth inhibition of human SKOV3 cells assessed as cell growth at 10 uM incubated for 48 hrs by sulforhodamine B assay", "conditions": "SK-OV-3, 48 h, read-out: Activity"}, "[10]": {"assay": "Growth inhibition of human Hs 578T cells assessed as cell growth at 10 uM incubated for 48 hrs by sulforhodamine B assay", "conditions": "read-out: Activity"}, "KM12": {"system": "KM12", "assay": "Growth inhibition of human KM12 cells assessed as cell growth at 10^-6 M incubated for 48 hrs by sulforhodamine B assay", "conditions": "KM12, 48 h, read-out: Activity"}, "[11]": {"assay": "Growth inhibition of human HCC2998 cells assessed as cell growth at 10^-8 M incubated for 48 hrs by sulforhodamine B assay", "conditions": "HCC 2998, 48 h, read-out: Activity", "in_short": "as §2"}, "SK-MEL-2 [12]": {"system": "SK-MEL-2", "assay": "Growth inhibition of human SK-MEL-2 cells assessed as cell growth at 10^-6 M incubated for 48 hrs by sulforhodamine B assay", "conditions": "SK-MEL-2, 48 h, read-out: Activity"}, "[13]": {"assay": "Growth inhibition of human OVCAR4 cells assessed as cell growth at 10^-6 M incubated for 48 hrs by sulforhodamine B assay", "conditions": "OVCAR-4, 48 h, read-out: Activity"}, "[14]": {"assay": "Growth inhibition of human OVCAR8 cells assessed as cell growth at 10^-6 M incubated for 48 hrs by sulforhodamine B assay", "conditions": "OVCAR-8, 48 h, read-out: Activity"}, "[15]": {"assay": "Growth inhibition of human HL-60(TB) cells assessed as cell growth at 10^-5 M incubated for 48 hrs by sulforhodamine B assay", "conditions": "HL-60, 48 h, read-out: Activity", "in_short": "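Cells plated at 5,000–40,000/well according to doubling time and preincubated 24 h at 37 °C, 5% CO₂, with time-zero plates TCA-fixed. Drugs were kept as DMSO concentrates at 400× the top concentration and diluted in medium with 50 µg/ml gentamicin. Five 10-fold or ½-log dilutions were run for 48 h, followed by SRB staining and A515. Percent growth = (Ti−Tz)/(C−Tz)×100, or (Ti−Tz)/Tz×100 when Ti<Tz.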"}, "[16]": {"assay": "Growth inhibition of human OVCAR3 cells assessed as cell growth at 10^-5 M incubated for 48 hrs by sulforhodamine B assay", "conditions": "OVCAR-3, 48 h, read-out: Activity"}, "[17]": {"assay": "Growth inhibition of human RPMI8226 cells assessed as cell growth at 10 uM incubated for 48 hrs by sulforhodamine B assay", "conditions": "RPMI-8226, 48 h, read-out: Activity"}, "T47D": {"system": "T47D", "assay": "Growth inhibition of human T47D cells incubated for 48 hrs by sulforhodamine B assay", "in_short": "as §1"}},
  "data": [
    {"smiles": "Clc1ccc(-c2nc(Nc3ccc(-c4nc5ccccc5[nH]4)cc3)nc(N3CCOCC3)n2)cc1", "values": [
      {"measurement": "growth at 100 µM", "setting": "[1]", "value": -41, "unit": "%"},
      {"measurement": "growth at 100 µM", "setting": "MDA-MB-231", "value": -22, "unit": "%"},
      {"measurement": "GI50", "setting": "[2]; read-out: GI50", "value": 217, "unit": "nM"},
      {"measurement": "TGI", "setting": "[2]; read-out: TGI", "value": 573, "unit": "nM"},
      {"measurement": "GI50", "setting": "[2]; read-out: pGI50 (converted)", "value": 219, "unit": "nM"},
      {"measurement": "TGI", "setting": "[2]; read-out: pTGI (converted)", "value": 575, "unit": "nM"},
      {"measurement": "GI50", "setting": "[3]; read-out: GI50", "value": 1300, "unit": "nM"},
      {"measurement": "LC50 (concentration killing 50% of starting cells)", "setting": "[3]; read-out: LC50", "value": 5610, "unit": "nM"},
      {"measurement": "TGI", "setting": "[3]; read-out: TGI", "value": 2700, "unit": "nM"},
      {"measurement": "GI50", "setting": "[3]; read-out: pGI50 (converted)", "value": 1290, "unit": "nM"},
      {"measurement": "LC50 (concentration killing 50% of starting cells)", "setting": "[3]; read-out: pLC50 (converted)", "value": 5620, "unit": "nM"},
      {"measurement": "TGI", "setting": "[3]; read-out: pTGI (converted)", "value": 2690, "unit": "nM"},
      {"measurement": "GI50", "setting": "SK-MEL-2 [4]; read-out: GI50", "value": 1800, "unit": "nM"},
      {"measurement": "TGI", "setting": "SK-MEL-2 [4]; read-out: TGI", "value": 3370, "unit": "nM"},
      {"measurement": "GI50", "setting": "SK-MEL-2 [4]; read-out: pGI50 (converted)", "value": 1820, "unit": "nM"},
      {"measurement": "TGI", "setting": "SK-MEL-2 [4]; read-out: pTGI (converted)", "value": 3390, "unit": "nM"},
      {"measurement": "GI50", "setting": "[5]; read-out: GI50", "value": 505, "unit": "nM"},
      {"measurement": "TGI", "setting": "[5]; read-out: TGI", "value": 1940, "unit": "nM"},
      {"measurement": "GI50", "setting": "[5]; read-out: pGI50 (converted)", "value": 501, "unit": "nM"},
      {"measurement": "TGI", "setting": "[5]; read-out: pTGI (converted)", "value": 1950, "unit": "nM"},
      {"measurement": "GI50", "setting": "NCI/ADR-RES; read-out: GI50", "value": 631, "unit": "nM"},
      {"measurement": "TGI", "setting": "NCI/ADR-RES; read-out: TGI", "value": 2190, "unit": "nM"},
      {"measurement": "GI50", "setting": "NCI/ADR-RES; read-out: pGI50 (converted)", "value": 631, "unit": "nM"},
      {"measurement": "TGI", "setting": "NCI/ADR-RES; read-out: pTGI (converted)", "value": 2190, "unit": "nM"},
      {"measurement": "GI50", "setting": "MCF7; read-out: GI50", "value": 194, "unit": "nM"},
      {"measurement": "TGI", "setting": "MCF7; read-out: TGI", "value": 490, "unit": "nM"},
      {"measurement": "GI50", "setting": "MCF7; read-out: pGI50 (converted)", "value": 195, "unit": "nM"},
      {"measurement": "TGI", "setting": "MCF7; read-out: pTGI (converted)", "value": 490, "unit": "nM"},
      {"measurement": "growth at 0.01 µM", "setting": "[6]", "value": 101, "unit": "%"},
      {"measurement": "growth at 0.1 µM", "setting": "[7]", "value": 91, "unit": "%"},
      {"measurement": "growth at 100 µM", "setting": "CCRF-CEM", "value": -36, "unit": "%"},
      {"measurement": "growth at 0.1 µM", "setting": "[8]", "value": 98, "unit": "%"},
      {"measurement": "growth at 10 µM", "setting": "[9]", "value": -89.9, "unit": "%"},
      {"measurement": "growth at 10 µM", "setting": "[10]", "value": -40.2, "unit": "%"},
      {"measurement": "growth at 1 µM", "setting": "KM12", "value": 14, "unit": "%"},
      {"measurement": "growth at 0.01 µM", "setting": "[11]", "value": 94, "unit": "%"},
      {"measurement": "growth at 1 µM", "setting": "SK-MEL-2 [12]", "value": 97, "unit": "%"},
      {"measurement": "growth at 1 µM", "setting": "[13]", "value": 52, "unit": "%"},
      {"measurement": "growth at 1 µM", "setting": "[14]", "value": 57, "unit": "%"},
      {"measurement": "growth at 10 µM", "setting": "[15]", "value": -71, "unit": "%"},
      {"measurement": "growth at 10 µM", "setting": "[16]", "value": -93, "unit": "%"},
      {"measurement": "growth at 10 µM", "setting": "[17]", "value": -73.4, "unit": "%"},
      {"measurement": "GI50", "setting": "T47D; read-out: GI50", "value": 376, "unit": "nM"},
      {"measurement": "TGI", "setting": "T47D; read-out: TGI", "value": 1720, "unit": "nM"},
      {"measurement": "GI50", "setting": "T47D; read-out: pGI50 (converted)", "value": 380, "unit": "nM"},
      {"measurement": "TGI", "setting": "T47D; read-out: pTGI (converted)", "value": 1740, "unit": "nM"}
    ]}
  ]
}
